Experimental data gathered from unrelated publications.
Each line is one published result; the experiments were not run side by side.
Cell line: A2780
Effect on: cell growth or viability

| SMILES | method | time | measurement | result |
| --- | --- | --- | --- | --- |
| CC(C)C(=O)Nc1ccc([N+](=O)[O-])c(C(F)(F)F)c1 | CCK-8 | 48 h | IC50 | > 50000 nM |
| Cc1ccc2ccc3ccc(C)nc3c2n1.[C-]#[N+]c1ccc(C)cc1.[C-]#[O+].[C-]#[O+].[C-]#[O+].[Re+] | MTT | 24 h | EC50 | 1400 nM |
| CCC[C@H](Nc1nc(-c2ccc(NC(=O)NCC)c(OC)c2)ncc1C)c1cccnc1 | fluorescence | 72 h | IC50 | 54.6 nM |
| COc1ccc(C(=O)O[C@@H]2CN3Cc4c(cc5c(c4OC)OCO5)[C@@]24C=C[C@H](OC)C[C@@H]34)cc1OC | WST-1 |  | IC50 | 6000 nM |
| Cc1[nH]c2ccccc2c1CCNCc1ccc(/C=C/C(=O)NO)cc1 | crystal violet | 48 h | IC50 | 3.9 nM |
| CC[C@]1(O)C[C@H]2CN(CCc3c([nH]c4ccccc34)[C@@](C(=O)OC)(c3cc4c(cc3OC)N(C=O)[C@H]3[C@@](O)(C(=O)OC)[C@H](OC(C)=O)[C@]5(CC)C=CCN6CC[C@]43[C@@H]65)C2)C1 | fluorescence | 72 h | IC50 | 0.22 nM |
| CC[C@@H]1C=CC(=O)O[C@@H]1C[C@@H](O)[C@H](C)[C@H](OC)[C@@H](C)Cc1ccccc1 | MTT | 48 h | GI50 | 81.9 nM |
| CC(=O)O[C@H]1C(=O)[C@@]2(C)[C@H]([C@H](OC(=O)c3ccccc3)[C@]3(O)C[C@H](OC(=O)[C@H](O)[C@@H](NC(=O)c4ccccc4)c4ccccc4)C(C)=C1C3(C)C)[C@]1(OC(C)=O)CO[C@@H]1C[C@@H]2O | CCK-8 | 72 h | IC50 | 8.2 nM |
| C[C@H]1O[C@@H](n2cc(F)c(=O)[nH]c2=O)[C@H](O)[C@@H]1O | CCK-8 | 48 h | IC50 | > 50000 nM |
| CC[C@@H]1C=CC(=O)O[C@@H]1C[C@@H](OC)[C@H](C)[C@H](OC)[C@@H](C)Cc1ccc(F)cc1 | MTT | 48 h | GI50 | 1930 nM |
| COc1c2c(cc3c1OCO3)[C@]13C=C[C@H](OC)C[C@H]1N(C2)C[C@H]3OC(=O)c1cccc(C)c1 | WST-1 |  | IC50 | > 10000 nM |
| CC[C@@H]1C=CC(=O)O[C@@H]1C[C@@H](O)[C@H](C)[C@H](OC)[C@@H](C)Cc1ccc(F)cc1 | MTT | 48 h | GI50 | 215 nM |
| COc1ccc(C(=O)O[C@@H]2CN3Cc4c(cc5c(c4OC)OCO5)[C@@]24C=C[C@H](OC)C[C@@H]34)cc1 | WST-1 |  | IC50 | > 10000 nM |
| Nc1ccn([C@@H]2O[C@H](CO)[C@@H](O)C2(F)F)c(=O)n1 | CCK-8 | 72 h | IC50 | 4.7 nM |
